Data published in ChEMBL document CHEMBL4359913, “Identification and characterization of benzo[d]oxazol-2(3H)-one derivatives as the first potent and selective small-molecule inhibitors of chromodomain protein CDYL” (Eur J Med Chem, 2019).
Active and inactive are the calls of the source. The calls are words filed in the database; no cut-off is given here. Where a SMILES comes first, the peptide text is derived from it. [ ]: non-standard residue; d: D form. The star is where a group is joined. Benzoyl(4-tBu) = CC(C)(C)c1ccc(C(=O)*)cc1; Lys(Et2) = CCN(CC)CCCC[C@H](N)C(=O)O

How the values were obtained:
[1] = biological target: T1, Chromodomain Y-like protein (Homo sapiens, UniProt Q9Y232); assay: Binding affinity to recombinant human N-terminal GST-tagged CDYL (1 to 60 residues) expressed in Escherichia coli […] by SPR analysis
T1 sequence (Q9Y232 whole entry): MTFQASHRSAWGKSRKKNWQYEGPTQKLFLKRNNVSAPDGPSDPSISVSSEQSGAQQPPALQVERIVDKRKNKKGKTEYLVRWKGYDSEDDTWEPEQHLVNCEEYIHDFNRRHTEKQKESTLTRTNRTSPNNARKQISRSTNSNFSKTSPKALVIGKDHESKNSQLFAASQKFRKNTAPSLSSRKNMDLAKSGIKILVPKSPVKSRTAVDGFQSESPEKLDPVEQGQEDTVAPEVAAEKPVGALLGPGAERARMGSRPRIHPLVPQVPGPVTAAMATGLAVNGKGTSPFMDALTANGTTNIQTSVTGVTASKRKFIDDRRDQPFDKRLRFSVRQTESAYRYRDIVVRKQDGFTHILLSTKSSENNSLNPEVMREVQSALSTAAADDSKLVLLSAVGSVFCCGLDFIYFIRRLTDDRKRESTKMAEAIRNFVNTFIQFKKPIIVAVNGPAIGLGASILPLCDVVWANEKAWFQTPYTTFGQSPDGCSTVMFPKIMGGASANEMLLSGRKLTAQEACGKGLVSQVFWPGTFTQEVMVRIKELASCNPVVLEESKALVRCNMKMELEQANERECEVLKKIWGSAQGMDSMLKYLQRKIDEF
Outline: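 GST-tagged chromodomain expressed in E. coli BL21 with 0.2 mM IPTG at 28 °C for 6 h. Purified on GSTrap, tag removed with PreScission protease. Amine-coupled to CM5 chip at pH 4.0–4.5 (5000–10000 RU). Compound run as a 1.5- or 2-fold series from 100 µM in PBSP with 5% DMSO, 25 °C, 30 µL/min, 60 s association and 60 s dissociation.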

[2] = biological target: T2, Testis-specific chromodomain protein Y 1 (Homo sapiens, UniProt Q9Y6F8); assay: Binding affinity to recombinant human N-terminal GST-tagged CDY1 (1 to 65 residues) expressed in Escherichia coli […] by SPR analysis
T2 sequence (Q9Y6F8 whole entry): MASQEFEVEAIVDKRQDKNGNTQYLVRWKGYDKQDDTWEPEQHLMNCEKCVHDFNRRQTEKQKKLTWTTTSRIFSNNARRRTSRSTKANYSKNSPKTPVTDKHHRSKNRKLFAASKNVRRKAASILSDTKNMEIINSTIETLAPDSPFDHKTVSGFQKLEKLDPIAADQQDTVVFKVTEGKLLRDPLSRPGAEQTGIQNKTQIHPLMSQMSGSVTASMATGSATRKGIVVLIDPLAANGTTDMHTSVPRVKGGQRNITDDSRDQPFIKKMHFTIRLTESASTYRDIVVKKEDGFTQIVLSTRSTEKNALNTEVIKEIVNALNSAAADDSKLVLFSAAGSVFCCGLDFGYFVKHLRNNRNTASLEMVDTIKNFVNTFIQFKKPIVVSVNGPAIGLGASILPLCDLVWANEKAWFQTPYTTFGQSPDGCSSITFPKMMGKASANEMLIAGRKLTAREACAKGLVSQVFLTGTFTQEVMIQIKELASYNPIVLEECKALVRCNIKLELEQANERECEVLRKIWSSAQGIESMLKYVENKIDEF
Outline: (§1)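 Chromodomain expressed with N-terminal GST tag in E. coli BL21 (IPTG 0.2 mM at OD600 0.6–0.8, 28 C for 6 h), GSTrap purified, tag cleaved by PreScission protease, amine-coupled to CM5 chip at pH 4.0–4.5 (5000–10000 RU). […] Mean ± SD of at least two replicates, each in duplicate.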

[3] = biological target: T3, Chromobox protein homolog 7 (Homo sapiens, UniProt O95931); assay: Binding affinity to recombinant human N-terminal GST-tagged CBX7 (1 to 62 residues) expressed in Escherichia coli […] by SPR analysis; outline: as §1
T3 sequence (O95931 whole entry): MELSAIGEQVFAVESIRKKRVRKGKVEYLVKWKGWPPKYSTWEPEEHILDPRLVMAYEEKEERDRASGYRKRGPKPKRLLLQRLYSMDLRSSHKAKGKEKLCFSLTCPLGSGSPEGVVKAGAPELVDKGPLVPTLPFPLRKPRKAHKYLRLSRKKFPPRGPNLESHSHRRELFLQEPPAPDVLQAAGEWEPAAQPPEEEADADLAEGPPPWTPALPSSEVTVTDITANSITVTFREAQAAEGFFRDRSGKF

[4] = biological target: T4, Chromodomain Y-like protein (Homo sapiens) (UniProt Q9Y232); assay: Inhibition of CDYL in human SH-SY5Y cells assessed as increase in MYT1 mRNA expression at 100 uM incubated for 24 hrs by RT-qPCR analysis; type: cell-based
T4 sequence (whole entry): T1 sequence (Q9Y232 whole entry)
Outline: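 SH-SY5Y cells exposed to 100 µM compound for 24 h. MYT1 mRNA measured by RT-qPCR: DNase treatment, SYBR green, 2^-ΔΔCt with GAPDH as internal control. Mean ± S.E.M. of triplicate experiments.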

[5] = biological target: T4, Chromodomain Y-like protein (Homo sapiens); assay: Inhibition of CDYL in human SH-SY5Y cells assessed as increase in MYT1 mRNA expression incubated for 24 hrs by RT-qPCR analysis; type: cell-based
Outline: (§2)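 SH-SY5Y or HEK-293T cells grown in DMEM with 10% FBS and treated with compound for 24 h. mRNA quantified by SYBR green RT-qPCR after DNase treatment, 2^-ΔΔCt method with GAPDH as reference, relative to DMSO. Mean ± S.E.M. of triplicate experiments, Student's t-test.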

[6] = biological target: T4, Chromodomain Y-like protein (Homo sapiens); assay: Inhibition of CDYL in human SH-SY5Y cells assessed as increase in BDNF mRNA expression incubated for 24 hrs by RT-qPCR analysis; type: cell-based; outline: as §2
[7] = biological target: T4, Chromodomain Y-like protein (Homo sapiens); assay: Inhibition of CDYL in human SH-SY5Y cells assessed as increase in VGF mRNA expression incubated for 24 hrs by RT-qPCR analysis; type: cell-based; outline: as §2
[8] = biological target: T4, Chromodomain Y-like protein (Homo sapiens); assay: Inhibition of CDYL in human HEK293T cells assessed as increase in MYT1 mRNA expression at 50 to 200 uM incubated for 24 hrs by RT-qPCR analysis; type: cell-based; outline: as §2
[9] = biological target: T4, Chromodomain Y-like protein (Homo sapiens); assay: Inhibition of CDYL in human HEK293T cells assessed as increase in BDNF mRNA expression at 50 to 200 uM incubated for 24 hrs by RT-qPCR analysis; type: cell-based; outline: as §2
[10] = biological target: T4, Chromodomain Y-like protein (Homo sapiens); assay: Inhibition of CDYL in human HEK293T cells assessed as increase in VGF mRNA expression at 50 to 200 uM incubated for 24 hrs by RT-qPCR analysis; type: cell-based; outline: as §2
[11] = biological target: T4, Chromodomain Y-like protein (Homo sapiens); assay: Effect on CDYL-mediated MYT1 mRNA expression in human SH-SY5Y cells up to 200 uM incubated for 24 hrs by RT-qPCR analysis; type: cell-based
[12] = biological target: T4, Chromodomain Y-like protein (Homo sapiens); assay: Effect on CDYL-mediated MYT1 mRNA expression in human HEK293T cells up to 200 uM incubated for 24 hrs by RT-qPCR analysis; type: cell-based
[13] = tested on: SH-SY5Y; assay: Cytotoxicity against human SH-SY5Y cells assessed as reduction in cell viability incubated for 24 hrs by CCK8 assay
[14] = tested on: HEK-293T; assay: Cytotoxicity against human HEK293T cells assessed as reduction in cell viability incubated for 24 hrs by CCK8 assay
[15] = biological target: T4, Chromodomain Y-like protein (Homo sapiens); assay: Inhibition of CDYL in human SH-SY5Y cells assessed as BDNF mRNA expression at 50 to 200 uM incubated for 24 hrs by RT-qPCR analysis; type: cell-based; outline: as §2
[16] = biological target: T4, Chromodomain Y-like protein (Homo sapiens); assay: Inhibition of CDYL in human SH-SY5Y cells assessed as VGF mRNA expression at 50 to 200 uM incubated for 24 hrs by RT-qPCR analysis; type: cell-based; outline: as §2
[17] = biological target: T4, Chromodomain Y-like protein (Homo sapiens); assay: Inhibition of CDYL in human SH-SY5Y cells assessed as MYT1 mRNA expression at 50 to 200 uM incubated for 24 hrs by RT-qPCR analysis; type: cell-based; outline: as §2

SMILES | Kd [1] [µM] | Kd [2] [µM] | Kd [3] [µM] | Activity [5] | Activity [8] | Activity [9] | Activity [10] | other results
CCc1ccc(C(=O)CC2(O)C(=O)Nc3ccc(Cl)cc32)cc1 (centres undefined) | 55.6 | 33.5 | 12.1 |  |  |  |  | Activity [4]: Active
O=C(Cn1c(=O)oc2ccccc21)c1ccc2ccccc2c1 | 2.6 | 41.7 | 14.2 | Dose-dependent effect | Active | Active | Active | Activity [6]: Dose-dependent effect; Activity [7]: Dose-dependent effect
CCN(CC)CCCC[C@H](NC(=O)[C@H](CC(C)C)NC(=O)[C@H](C)NC(=O)[C@H](Cc1ccccc1)NC(=O)c1ccc(C(C)(C)C)cc1)C(=O)N[C@@H](CO)C(=O)OC ({Benzoyl(4-tBu)}-FAL[Lys(Et2)]S-OMe) | 5.6 |  |  |  |  |  |  | Activity [11]: inactive; Activity [12]: inactive
COc1cccc(C(=O)CC2(O)C(=O)Nc3ccc(Cl)cc32)c1 (racemic) | 4.9 |  | 84.4 | Dose-dependent effect |  |  |  | IC50 [13]: 68.1 µM; IC50 [14]: 56.1 µM
COc1ccc2oc(=O)n(CC(=O)N3CCC(N4CCCC4)CC3)c2c1 | 12.5 |  | 8.2 |  | inactive | inactive | inactive | Activity [15]: inactive; Activity [16]: inactive; Activity [17]: inactive
